PMC9435035 (ACS Omega, 2022)

How the values were obtained:
α-glucosidase = α-glucosidase (Saccharomyces cerevisiae, UniProt P53341); experiment: α-glucosidase inhibitory activity; assay type: biochemical; conditions: read-out: glucosidase inhibition IC50 ± SEM; mean ± SEM
Balb/C mice = experiment: acute toxicity study in mice; assay type: in vivo
How it was run: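 Two-phase modified Lorke protocol in Balb/C mice (20–25 g), four per group. Phase 1: control given Tween-80 (2%); other groups received oral test compound at 100, 500 or 1000 mg/kg. Phase 2: oral doses of 1250, 1500 and 2000 mg/kg. Animals observed for the first 24 h, then daily for 2 weeks for diarrhea, convulsions, lethargy, sleeping, salivation and tremors, with mortality monitored.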

[1] = test system: overnight fasted normal rats; experiment: oral glucose tolerance test; assay type: in vivo, Wistar albino rats; conditions: OGTT, glucose 3 g/kg oral
[2] = test system: streptozotocin-induced diabetic Wistar rats; experiment: antidiabetic activity: blood glucose in STZ-induced diabetes; assay type: in vivo, Wistar albino rats
How it was run: (§1)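 Male Wistar albino rats (170–200 g, 8–10 weeks), fasted overnight, given STZ 50 mg/kg i.p. in 0.1 M citrate buffer, then 10% glucose for 3 days. Tail-vein glucose by glucometer at 72 h; >250 mg/dL counted as diabetic. Body weight and blood glucose on days 1, 7, 14, 21 and 28. Means ± SEM, one-way ANOVA with Dunnett's test.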

[3] = body weight of STZ-induced diabetic rats; assay type: in vivo, Wistar albino rats; conditions: for body weight, day 1: day 1, in g (unit assumed); for body weight, day 7: day 7, in g (unit assumed); for body weight, day 14: day 14, in g (unit assumed); for body weight, day 21: day 21, in g (unit assumed); for body weight, day 28: day 28, in g (unit assumed)
How it was run: as §1

[4] = test system: streptozotocin-induced diabetic Wistar rats; experiment: lipid profile in streptozotocin-induced diabetes; assay type: in vivo, Wistar albino rats; conditions: STZ-diabetic rats
How it was run: (§2)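 STZ-diabetic Wistar rats (n = 8 per group) received test compound at 10 or 20 mg/kg p.o., or glibenclamide 500 μg/kg p.o., once daily for 28 days; controls received vehicle. On day 28, rats were anesthetised with pentobarbital sodium (35 mg/kg) and blood was drawn by cardiac puncture. Serum ALP, SGPT, SGOT, LDL, HDL, TG, total cholesterol, creatinine and insulin were measured. Means ± SEM, one-way ANOVA with Dunnett's test.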

[5] = test system: streptozotocin-induced diabetic Wistar rats; experiment: serum profile; assay type: in vivo, Wistar albino rats; conditions: STZ-diabetic rats; for (ALP) IU / (SGOT) IU / (SGPT) IU: serum
How it was run: as §2

Chain of α-glucosidase (P53341 whole entry): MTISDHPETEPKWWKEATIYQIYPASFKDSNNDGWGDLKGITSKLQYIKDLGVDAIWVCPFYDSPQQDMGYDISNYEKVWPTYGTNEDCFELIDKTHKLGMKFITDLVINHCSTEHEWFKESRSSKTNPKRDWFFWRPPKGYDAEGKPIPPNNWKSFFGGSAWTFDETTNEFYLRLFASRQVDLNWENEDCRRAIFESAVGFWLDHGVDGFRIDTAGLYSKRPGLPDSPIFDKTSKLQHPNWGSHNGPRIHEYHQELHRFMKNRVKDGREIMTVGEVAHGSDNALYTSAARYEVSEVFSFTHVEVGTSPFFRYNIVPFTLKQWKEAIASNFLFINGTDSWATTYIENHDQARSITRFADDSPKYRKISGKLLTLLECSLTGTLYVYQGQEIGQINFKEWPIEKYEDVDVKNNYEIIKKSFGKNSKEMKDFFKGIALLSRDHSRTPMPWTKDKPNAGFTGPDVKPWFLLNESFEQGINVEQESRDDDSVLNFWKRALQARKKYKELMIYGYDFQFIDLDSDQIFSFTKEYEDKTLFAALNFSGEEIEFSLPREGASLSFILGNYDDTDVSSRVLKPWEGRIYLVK

Substance: 2-(4-Fluorophenyl)-4-(p-tolyl)-2,3-dihydrobenzo[b][1,5]thiazepine [13B]
- IC50 (α-glucosidase): 3.28 ± 0.19 µM
- mortality (Balb/C mice; maximum oral dose of 2000 mg/kg (b.w.)): no mortality
- toxic effects (diarrhea, convulsions, lethargy, sleeping, salivation, tremor) (Balb/C mice; oral up to 2000 mg/kg, observed daily for 2 weeks): no toxic effects
- blood glucose level, 0 min ([1]; dose 10 mg/kg): 104.80 ± 4.97 mg/dL
- blood glucose level, 30 min ([1]; dose 10 mg/kg): 120.04 ± 5.04 mg/dL
- blood glucose level, 60 min ([1]; dose 10 mg/kg): 118.31 ± 4.65 mg/dL
- blood glucose level, 90 min ([1]; dose 10 mg/kg): 109.81 ± 4.56 mg/dL
- blood glucose level, 120 min ([1]; dose 10 mg/kg): 113.93 ± 4.67 mg/dL
- blood glucose level, 0 min ([1]; dose 20 mg/kg): 103.79 ± 5.12 mg/dL
- blood glucose level, 30 min ([1]; dose 20 mg/kg): 116.81 ± 4.31 mg/dL
- blood glucose level, 60 min ([1]; dose 20 mg/kg): 114.98 ± 4.34 mg/dL
- blood glucose level, 90 min ([1]; dose 20 mg/kg): 110.21 ± 3.91 mg/dL
- blood glucose level, 120 min ([1]; dose 20 mg/kg): 110.04 ± 4.81 mg/dL
- blood glucose level, day 1 ([2]; 10 mg/kg p.o. once daily): 370.81 ± 4.79 mg/dL
- blood glucose level, day 7 ([2]; 10 mg/kg p.o. once daily): 289.89 ± 4.33 mg/dL
- blood glucose level, day 14 ([2]; 10 mg/kg p.o. once daily): 200.33 ± 4.57 mg/dL
- blood glucose level, day 21 ([2]; 10 mg/kg p.o. once daily): 149.30 ± 4.56 mg/dL
- blood glucose level, day 28 ([2]; 10 mg/kg p.o. once daily, day 28, 10 mg/kg): 132.98 ± 4.33 mg/dL
- blood glucose level, day 1 ([2]; 20 mg/kg p.o. once daily): 375.31 ± 5.01 mg/dL
- blood glucose level, day 7 ([2]; 20 mg/kg p.o. once daily): 230.71 ± 4.88 mg/dL
- blood glucose level, day 14 ([2]; 20 mg/kg p.o. once daily): 163.68 ± 4.37 mg/dL
- blood glucose level, day 21 ([2]; 20 mg/kg p.o. once daily): 120.72 ± 4.11 mg/dL
- blood glucose level, day 28 ([2]; 20 mg/kg p.o. once daily, day 28, 20 mg/kg): 108.42 ± 3.98 mg/dL
- body weight, day 1 ([3]; 10 mg/kg): 186.6 ± 4.70
- body weight, day 7 ([3]; 10 mg/kg): 183.4 ± 4.15
- body weight, day 14 ([3]; 10 mg/kg): 186.3 ± 4.22
- body weight, day 21 ([3]; 10 mg/kg): 180.1 ± 4.12
- body weight, day 28 ([3]; 10 mg/kg): 177.3 ± 4.40
- body weight, day 1 ([3]; 20 mg/kg): 193.6 ± 4.21
- body weight, day 7 ([3]; 20 mg/kg): 187.2 ± 4.81
- body weight, day 14 ([3]; 20 mg/kg): 191.1 ± 4.14
- body weight, day 21 ([3]; 20 mg/kg): 187.8 ± 3.99
- body weight, day 28 ([3]; 20 mg/kg): 185.7 ± 4.79
- HDL ([4]; 10 mg/kg for 28 days): 46.29 ± 2.01 mg/dL
- LDL ([4]; 10 mg/kg for 28 days): 127.81 ± 4.39 mg/dL
- TG ([4]; 10 mg/kg for 28 days): 142.93 ± 4.21 mg/dL
- total CH ([4]; 10 mg/kg for 28 days): 148.67 ± 4.11 mg/dL
- HDL ([4]; 20 mg/kg for 28 days): 56.08 ± 2.63 mg/dL
- LDL ([4]; 20 mg/kg for 28 days): 108.91 ± 4.11 mg/dL
- TG ([4]; 20 mg/kg for 28 days): 114.81 ± 4.41 mg/dL
- total CH ([4]; 20 mg/kg for 28 days): 134.21 ± 4.77 mg/dL
- insulin level ([5]; 10 mg/kg for 28 days): 0.696 ± 0.29 ng/mL
- serum creatinine ([5]; 10 mg/kg for 28 days): 0.76 ± 0.39 mg/dL
- (ALP) IU ([5]; 10 mg/kg for 28 days): 208.96 ± 4.22 IU
- (SGOT) IU ([5]; 10 mg/kg for 28 days): 25.41 ± 2.18 IU
- (SGPT) IU ([5]; 10 mg/kg for 28 days): 24.76 ± 2.81 IU
- insulin level ([5]; 20 mg/kg for 28 days): 0.705 ± 0.31 ng/mL
- serum creatinine ([5]; 20 mg/kg for 28 days): 0.70 ± 0.33 mg/dL
- (ALP) IU ([5]; 20 mg/kg for 28 days): 201.80 ± 4.71 IU
- (SGOT) IU ([5]; 20 mg/kg for 28 days): 22.09 ± 2.21 IU
- (SGPT) IU ([5]; 20 mg/kg for 28 days): 22.03 ± 2.78 IU
